Source: PubChem (several laboratories)
Xi reactivation = activators of X-chromosome reactivation in mouse fibroblasts; XiGFP mouse fibroblasts, % GFP-positive cells imaging, 3 d; cells co-treated with 5-aza-dC sensitizer; scaled so ellipticine positive control = 100%; activation, % at 7.58 µM; 360,000 compounds, 0.055% hits; AID 743238;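 active means mean normalized replicate activation at least 10% and every replicate at or above 10%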;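 further: 0% = median of on-plate neutral control wells and 100% = ellipticine 6 µM median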
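assay system = SV40-immortalized XiGFP fibroblast cells, line 68-5-11 | buffer or medium = DMEM plus 5-aza-dC sensitizer | doses = single-point pinned compound dosing | times = 3-day compound exposure, then 15 min fixation at room temperature | benchmarks = positive control ellipticine, 6 µM final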
SR-BI DiI-HDL act = SR-BI HDL lipid transfer activation. CHO ldlA[mSR-BI] cells, DiI-HDL uptake fluorescence, 3 h; 100 = double the neutral-control signal. 320,000 compounds, 0.096% hits. activation, % at 12.5 µM;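 active means mean replicate activation of at least 60% and every replicate at or above 60%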;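 further: 0% = median plate neutral-control signal and 100% = twice that signal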
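System: CHO ldlA[mSR-BI] cells / Medium: HEPES-buffered (25 mM, pH 7.4) F12 plus 0.5% BSA / Probe or stimulus: labelled HDL, 10 µg/mL / Doses: single compound concentration, delivered by pin transfer / Schedule: 3 h, 37 °C / Measured by: DiI fluorescence, bottom read / Measure: cell-associated DiI fluorescence as measure of HDL uptake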
ARNT TACC3 PPI = disruptors of human ARNT/TACC3 interaction; Q9Y6A5; AlphaScreen His-ARNT PAS-B/GST-TACC3 binding, luminescence; TACC3 fragment carries E629A point mutation; inhibition, % at 9.99 µM; 390,000 compounds, 0.66% hits;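 active means mean inhibition of replicates at least 50% and at least half of replicates each reaching 50%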;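 further: 0% = complete ARNT plus TACC3 wells and 100% = ARNT alone without TACC3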
HGIII-sPLA2 inh = Inhibits HGIII-sPLA2 liposome hydrolysis, primary screen; 370,000 compounds, 0.56% hits; AID 743126; inhibition, % at 12.2 µM; QFRET BODIPY PC-A2 liposome hydrolysis, fluorescence; Q9NZ20;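 active means inhibition above mean plus 3 SD of compounds lying within the high and low control bounds, cut at about 19% in these data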;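 further: 0% = median of test compound wells and 100% = no enzyme DMSO wells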
SR-BI HDL uptake = inhibitors of mouse SR-BI mediated HDL lipid uptake | ldlA[mSR-BI] CHO cells, DiI-HDL uptake fluorescence, 3 h | inhibition, % at 12.5 µM | 320,000 compounds, 0.96% hits;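 active means mean replicate inhibition of at least 70% and a set share of replicates each scoring 70 or more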;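 further: 0% = median of neutral control wells and 100% = median of positive control wells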
NSD2 HMT inh = blocks human histone methyltransferase NSD2. inhibition, % at 12.5 µM. 310,000 compounds, 0.54% hits. O96028. NSD2 peptide methylation, AlphaScreen, 120 min; in the data active means inhibition above about 50%
Target sequence (O96028 whole entry, looked up): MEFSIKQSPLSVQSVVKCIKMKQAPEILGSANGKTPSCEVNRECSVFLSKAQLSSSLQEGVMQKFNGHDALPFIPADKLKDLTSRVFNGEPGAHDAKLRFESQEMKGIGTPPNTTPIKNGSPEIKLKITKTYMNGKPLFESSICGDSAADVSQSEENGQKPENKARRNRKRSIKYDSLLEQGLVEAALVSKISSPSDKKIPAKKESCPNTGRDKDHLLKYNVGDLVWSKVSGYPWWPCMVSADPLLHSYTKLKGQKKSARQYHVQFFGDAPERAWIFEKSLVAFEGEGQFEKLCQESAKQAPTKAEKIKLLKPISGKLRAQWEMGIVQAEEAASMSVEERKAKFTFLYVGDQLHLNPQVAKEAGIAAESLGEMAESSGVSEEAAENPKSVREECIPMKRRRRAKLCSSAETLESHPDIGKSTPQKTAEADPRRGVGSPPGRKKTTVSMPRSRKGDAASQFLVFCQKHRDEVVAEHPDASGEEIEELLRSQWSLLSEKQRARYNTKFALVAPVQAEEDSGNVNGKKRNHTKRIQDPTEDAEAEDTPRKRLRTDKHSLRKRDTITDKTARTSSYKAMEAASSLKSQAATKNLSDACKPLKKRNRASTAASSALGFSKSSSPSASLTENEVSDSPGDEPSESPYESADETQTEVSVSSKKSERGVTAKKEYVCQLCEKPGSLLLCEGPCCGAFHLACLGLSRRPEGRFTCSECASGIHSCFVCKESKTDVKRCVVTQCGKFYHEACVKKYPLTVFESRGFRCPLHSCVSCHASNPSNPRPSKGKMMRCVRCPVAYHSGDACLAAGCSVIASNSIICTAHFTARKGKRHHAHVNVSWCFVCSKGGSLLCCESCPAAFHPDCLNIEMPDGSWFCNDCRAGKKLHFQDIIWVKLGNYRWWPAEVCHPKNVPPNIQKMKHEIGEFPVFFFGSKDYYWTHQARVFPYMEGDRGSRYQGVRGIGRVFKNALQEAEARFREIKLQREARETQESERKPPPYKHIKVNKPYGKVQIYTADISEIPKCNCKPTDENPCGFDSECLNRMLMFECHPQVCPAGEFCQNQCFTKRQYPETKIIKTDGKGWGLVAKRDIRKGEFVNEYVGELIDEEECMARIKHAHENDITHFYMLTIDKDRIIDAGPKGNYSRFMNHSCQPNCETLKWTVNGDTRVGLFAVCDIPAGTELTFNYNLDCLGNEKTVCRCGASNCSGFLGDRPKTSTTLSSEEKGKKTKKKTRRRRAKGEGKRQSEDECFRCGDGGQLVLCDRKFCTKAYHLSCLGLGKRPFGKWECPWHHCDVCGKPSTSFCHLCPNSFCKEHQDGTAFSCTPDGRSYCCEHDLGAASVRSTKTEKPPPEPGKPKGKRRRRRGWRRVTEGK
AlphaScreen ctr = AlphaScreen artifact in ARNT/TACC3 counter-screen | shares compounds with ARNT TACC3 PPI | His-ARNT PASB-GST AlphaScreen artifact counter-screen, luminescence | AC50, µM (series often up to 68 µM), without a hit: top-dose activity change, negative = signal decrease | 1,200 compounds, 50% hits | AID 651705;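 active means every separate test run was called active for a drop in luminescence, with AC50 within twice the top valid dose, actives reach about 71 µM in these data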
Active calls of the source: *; u = inconclusive; x = no result given; + = active, no number; [ ] = dose if it differs, or a comment. Sampled rows, rich in hits. Any-hit rate of the full collection: about 2%.

SMILES	Xi reactivation	SR-BI DiI-HDL act	ARNT TACC3 PPI	HGIII-sPLA2 inh	SR-BI HDL uptake	NSD2 HMT inh	AlphaScreen ctr
Cc1cccc(NC(=O)COC(=O)c2ccccc2-c2nc3ccccc3s2)c1C	0	-31	x	-2	31	-2	x
CC(C)NC(=O)C(=O)NCCN1CCN(C(=O)c2ccc(C(C)(C)C)cc2)CC1	0	-9	-49	-5	9	-4	x
c1ccc(CSc2ccc(-c3ccccn3)nn2)nc1	0	13	64*	-3	-13	20	9.1µM*
Cc1cc(C)nc(N/N=C/c2sccc2C)n1	0	-18	-2	5	18	2	x
Clc1ccc(SCc2cc(N3CCOCC3)nc(-c3ccccn3)n2)cc1	2	-14	60*	1	14	2	-14%
CC(C)(C)c1cc(CCC(=O)NCCc2ccccn2)cc(C(C)(C)C)c1O	0	-13	10	4	13	-2	x
Cc1cc(C)c(S(=O)(=O)Nc2cccc(C(=O)O)c2)cc1S(=O)(=O)Nc1cccc(C(=O)O)c1	0	14	-2	-8	-14	5	x
N#C[C@@H]1[C@@H](c2ccc(-c3ccc(F)cc3)cc2)[C@H](CO)N1c1nc(-c2ccccc2)cs1	0	x	56*	x	x	x	58µM*
O=C(NC[C@@H]1[C@H](c2ccccc2)[C@H](CO)N1Cc1ccccn1)C1CCC1	0	x	60*	x	x	x	-22%[42 µM]
CCOc1cc(/C=C(\C#N)C(=O)Nc2cccc(C(=O)O)c2)cc(Br)c1OC(=O)c1ccc(OC)cc1	0	23	-14	-2	-23	x	x
O=C(Oc1c(CN2CCOCC2)cc(Cl)c2cccnc12)c1ccccc1	0	8	52*	0	-8	0	-36%
C[C@@H](Nc1nc(-c2ccccn2)nnc1-c1ccccc1)C1CCCCC1	x	x	x	x	x	x	4.3µM*
N[C@@H]1CC[C@H](CCn2cc(-c3ccccn3)nn2)O[C@H]1CO	0	x	75*	x	x	x	6.6µM*
C=CCn1c(CNc2ccc(C)cc2)nnc1SCC(=O)N/N=C/c1ccc(O)cc1O	x	0	-4	-53	0	7	x
C[C@@H]1CN([C@H](C)CO)C(=O)c2cccc(NC(=O)c3ccncc3)c2O[C@@H]1CN(C)Cc1ccc(-c2ccccc2)cc1	0	x	+	x	x	x	0%[42 µM]
COC(=O)c1cccc(NC(=O)CN2C(=O)C3CCCCC3C2=O)c1 (configuration not stated)	0	22	-6	6	-22	-1	x
O=C(CSc1nnc(CNC(=O)c2ccc(F)cc2)o1)Nc1nccs1	0	26	63*	6	-26	-3	-14%
Cc1nnc(NC(=O)C2CCN(S(=O)(=O)c3cc([N+](=O)[O-])ccc3Cl)CC2)o1	2	6	52*	4	-6	-1	-20%
Cc1nc(N2CCN(Cc3ccccc3)CC2)nc2c1C(=O)CC(c1ccco1)C2 (configuration not stated)	x	-45	x	-7	45	1	x
CCOC(=O)c1[nH]c(C)c(/C(C)=N\O)c1C	0	-1	-6	0	1	1	x
Cc1[nH][nH]c(=O)c1C(c1ccc(O)c(Br)c1)c1c(C)[nH][nH]c1=O	0	2	33*	-34	-2	4	-34%
O=C(N/N=C/c1cc(Br)ccc1OC(=O)c1ccc(Br)cc1)c1ccncc1	0	-96	61*	9	96*	-2	56µM*
O=c1cc(CN2CCCC2)c2ccccc2o1	0	x	x	3	x	x	x
CS(=O)(=O)N1Cc2cc(C(=O)NCC3CC3)nc(-c3cccc(-c4cccnc4)c3)c2[C@@H]1CCO	0	x	x	1	x	x	x
Nc1ccc2nc(-c3ccccn3)[nH]c2c1	x	22	46*	8	-22	-2	45µM*
SMILES	Xi reactivation	SR-BI DiI-HDL act	ARNT TACC3 PPI	HGIII-sPLA2 inh	SR-BI HDL uptake	NSD2 HMT inh	AlphaScreen ctr
Cn1cnc(CCNC(=O)C[C@H]2CC[C@H]3[C@@H](COC[C@H](O)CN3C(=O)Nc3ccccc3)O2)c1	0	x	5	x	x	x	x
FC(F)(F)c1ccccc1Cc1c(-c2cccc(Br)c2)nc2ccc(Cl)cn12	0	x	x	-5	x	x	x
N#Cc1ccsc1NC(=O)c1ccccn1	x	32	64*	1	-32	-3	-11%
Oc1cc(Nc2ccncc2)cc2cccnc12	0	8	73*	-24	-8	x	7.9µM*
Clc1ccc(Cn2cc(/C=N/n3cnnc3)c3ccccc32)c(Cl)c1	x	-36	-4	-2	36	25	x
CC(=O)OCCCNc1cc(Sc2nc3ccccc3s2)c2nonc2c1[N+](=O)[O-]	x	15	24	x	-15	x	x
COC(=O)c1ccc2[nH]c3c(c2c1)CC(C)CC3 (configuration not stated)	0	-46	21*	-28	46	5	-30%
CCCN=Cc1c(CCC)[nH]n(-c2nc3ccccc3s2)c1=O	x	-44	-3	-4	44	x	x
CC(=O)C1=C(O)C(=O)N(CCC(=O)O)C1c1ccccc1[N+](=O)[O-] (configuration not stated)	0	12	-2	-4	-12	-1	x
N/C(=N\OS(=O)(=O)c1ccc(Cl)cc1)c1ccccn1	0	13	53*	3	-13	7	-18%
O=C(NN=Cc1c(O)ccc2ccccc12)c1ccncc1	0	-97	56*	-4	97*	2	49µM*
COc1ccc(C2CC(c3ccccc3)=NN2c2ccc(Cl)c(C(=O)O)c2)cc1 (configuration not stated)	-1	23	-26	-33	-23	-16	x
CCC(=O)NC(c1cc(Cl)c2cccnc2c1O)C(C)C (configuration not stated)	0	15	54*	11	-15	x	69µM*
COC(=O)c1ccc2c(c1)C(C)(C)C(/C=C/c1ccc(O)cc1)=[N+]2C	x	-71	-2	-5	u	8	x
COc1ccc2nc(-c3ccccn3)[nH]c2c1	0	-12	40*	-2	12	-3	-7%
O=C1c2cccc3cccc(c23)C(=O)N1Cc1cccnc1	0	10	-1	0	-10	-1	x
COc1ccc(CCNC(=O)CSc2nnc(Cn3c(=O)sc4ccccc43)n2C)cc1OC	x	-52	9	x	52	-3	x
N#Cc1ccc(C(=O)Nc2nnc(-c3ccco3)o2)cc1	0	21	40*	4	-21	-2	-38%
O=[N+]([O-])c1ccc(O)c(/C=N/Nc2ccccc2Cl)c1	0	0	-5	-2	0	0	x
S=c1[nH]nc(-c2ccccc2)n1/N=C/C=C/c1ccco1	0	-20	0	17	20	6	x
CN(C)CCCNC(=O)c1ccc(-c2cc(O)c3ncccc3c2)cc1	1	7	60*	-9	-7	x	14µM*
O=C(Nc1nnc(-c2ccc(F)cc2)o1)c1ccco1	0	27	42*	1	-27	x	-25%
